Assay results from the M2OR odorant receptor database.

Legend:
Details in all cases: stereoisomer not certain
[1] = molecular target: T1, UniProt Q8VGZ2
T1 sequence (whole entry): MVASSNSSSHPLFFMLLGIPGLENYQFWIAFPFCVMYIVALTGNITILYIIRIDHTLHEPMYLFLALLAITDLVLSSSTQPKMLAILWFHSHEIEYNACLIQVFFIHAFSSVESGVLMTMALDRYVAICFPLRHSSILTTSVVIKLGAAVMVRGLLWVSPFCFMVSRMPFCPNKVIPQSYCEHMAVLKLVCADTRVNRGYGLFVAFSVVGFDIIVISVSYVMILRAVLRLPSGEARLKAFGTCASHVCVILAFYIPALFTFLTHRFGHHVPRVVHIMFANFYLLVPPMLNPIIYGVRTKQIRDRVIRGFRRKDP
Procedure, shortened: (§1)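 Each receptor–molecule pair is labelled responsive or non-responsive (inactive) according to whether the original authors judged the measured signal statistically different from baseline. The data were taken from the main text and supplementary material of published papers and checked for typos and inconsistencies. Assay methods differed by source, with transient luciferase assays in mammalian cell lines being common.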

[2] = molecular target: T2, UniProt Q8VGZ7
T2 sequence (whole entry): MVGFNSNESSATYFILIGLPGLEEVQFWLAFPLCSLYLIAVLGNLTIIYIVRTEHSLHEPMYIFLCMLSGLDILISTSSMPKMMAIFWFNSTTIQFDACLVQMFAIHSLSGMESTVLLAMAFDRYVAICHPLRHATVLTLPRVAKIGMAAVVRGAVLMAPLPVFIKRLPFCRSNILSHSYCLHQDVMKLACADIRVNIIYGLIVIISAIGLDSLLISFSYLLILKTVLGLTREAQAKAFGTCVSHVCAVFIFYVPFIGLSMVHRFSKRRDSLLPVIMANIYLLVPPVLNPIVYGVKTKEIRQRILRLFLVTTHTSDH
Procedure, shortened: as §1

[3] = molecular target: T3, UniProt Q8VH16
T3 sequence (whole entry): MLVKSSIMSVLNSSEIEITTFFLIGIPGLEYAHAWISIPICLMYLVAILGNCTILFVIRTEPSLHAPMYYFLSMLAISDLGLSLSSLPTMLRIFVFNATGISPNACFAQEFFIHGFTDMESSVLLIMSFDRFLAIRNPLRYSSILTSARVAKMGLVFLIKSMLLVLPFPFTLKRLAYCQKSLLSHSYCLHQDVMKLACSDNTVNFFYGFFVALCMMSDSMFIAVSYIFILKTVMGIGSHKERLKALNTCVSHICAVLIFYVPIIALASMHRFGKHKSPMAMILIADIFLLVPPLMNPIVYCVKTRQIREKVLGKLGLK
Procedure, shortened: as §1

[4] = molecular target: T4, UniProt Q8VH20
T4 sequence (whole entry): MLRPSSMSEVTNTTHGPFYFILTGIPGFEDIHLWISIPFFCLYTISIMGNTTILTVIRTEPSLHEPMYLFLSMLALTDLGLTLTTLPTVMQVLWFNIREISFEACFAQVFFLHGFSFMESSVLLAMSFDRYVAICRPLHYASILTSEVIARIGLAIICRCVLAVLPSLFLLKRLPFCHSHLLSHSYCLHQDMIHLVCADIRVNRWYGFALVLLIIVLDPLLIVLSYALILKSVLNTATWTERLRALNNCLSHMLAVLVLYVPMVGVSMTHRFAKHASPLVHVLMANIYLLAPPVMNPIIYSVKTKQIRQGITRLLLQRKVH
Procedure, shortened: as §1

[5] = molecular target: T5, UniProt Q8VH21
T5 sequence (whole entry): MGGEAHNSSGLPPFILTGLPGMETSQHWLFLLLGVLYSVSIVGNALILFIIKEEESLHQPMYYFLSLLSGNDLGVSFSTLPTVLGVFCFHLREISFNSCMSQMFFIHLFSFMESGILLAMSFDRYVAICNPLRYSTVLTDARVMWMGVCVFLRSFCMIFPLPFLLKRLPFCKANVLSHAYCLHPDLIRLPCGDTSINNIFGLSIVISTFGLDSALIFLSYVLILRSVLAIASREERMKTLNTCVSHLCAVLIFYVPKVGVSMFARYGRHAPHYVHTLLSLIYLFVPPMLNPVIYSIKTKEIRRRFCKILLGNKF
Procedure, shortened: as §1

[6] = molecular target: T6, UniProt Q924H8
T6 sequence (whole entry): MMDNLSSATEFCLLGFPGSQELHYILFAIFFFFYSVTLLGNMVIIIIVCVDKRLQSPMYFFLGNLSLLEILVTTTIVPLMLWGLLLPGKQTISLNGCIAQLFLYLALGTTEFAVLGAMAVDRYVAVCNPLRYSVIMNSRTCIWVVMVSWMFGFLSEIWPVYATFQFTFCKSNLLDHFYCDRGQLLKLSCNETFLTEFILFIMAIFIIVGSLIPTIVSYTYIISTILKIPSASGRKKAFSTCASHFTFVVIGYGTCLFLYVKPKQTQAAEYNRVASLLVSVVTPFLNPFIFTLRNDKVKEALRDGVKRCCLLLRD
Procedure, shortened: as §1

[7] = molecular target: T7, UniProt Q8VGX8
T7 sequence (whole entry): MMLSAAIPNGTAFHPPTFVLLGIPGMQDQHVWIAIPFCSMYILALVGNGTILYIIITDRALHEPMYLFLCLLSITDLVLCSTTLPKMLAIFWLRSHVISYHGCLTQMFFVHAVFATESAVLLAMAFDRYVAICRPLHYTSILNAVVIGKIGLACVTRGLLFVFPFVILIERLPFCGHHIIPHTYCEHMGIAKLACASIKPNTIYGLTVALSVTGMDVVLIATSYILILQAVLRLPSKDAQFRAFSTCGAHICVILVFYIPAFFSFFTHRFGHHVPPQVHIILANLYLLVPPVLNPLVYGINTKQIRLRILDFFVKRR
Procedure, shortened: as §1

[8] = molecular target: T8, UniProt Q8VH18
T8 sequence (whole entry): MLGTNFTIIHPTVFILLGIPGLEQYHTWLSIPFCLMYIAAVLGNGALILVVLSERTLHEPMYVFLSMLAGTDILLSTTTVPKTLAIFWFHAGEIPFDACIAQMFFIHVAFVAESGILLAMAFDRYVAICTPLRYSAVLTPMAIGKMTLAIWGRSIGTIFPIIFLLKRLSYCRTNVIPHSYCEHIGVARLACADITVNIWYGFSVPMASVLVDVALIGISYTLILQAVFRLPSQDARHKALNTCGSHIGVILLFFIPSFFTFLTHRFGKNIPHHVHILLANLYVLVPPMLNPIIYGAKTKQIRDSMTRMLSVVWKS
Procedure, shortened: as §1

[9] = molecular target: T9, UniProt Q924X8
T9 sequence (whole entry): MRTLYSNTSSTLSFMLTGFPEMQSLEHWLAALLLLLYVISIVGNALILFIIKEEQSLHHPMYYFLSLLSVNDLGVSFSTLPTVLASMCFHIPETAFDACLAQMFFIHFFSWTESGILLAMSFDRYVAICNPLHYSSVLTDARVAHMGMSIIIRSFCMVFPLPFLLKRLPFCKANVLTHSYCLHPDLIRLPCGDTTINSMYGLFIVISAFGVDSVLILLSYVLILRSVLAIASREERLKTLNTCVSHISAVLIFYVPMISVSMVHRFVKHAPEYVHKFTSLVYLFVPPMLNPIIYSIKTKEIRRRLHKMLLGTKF
Procedure, shortened: as §1

[10] = molecular target: T10, UniProt Q99NH4
T10 sequence (whole entry): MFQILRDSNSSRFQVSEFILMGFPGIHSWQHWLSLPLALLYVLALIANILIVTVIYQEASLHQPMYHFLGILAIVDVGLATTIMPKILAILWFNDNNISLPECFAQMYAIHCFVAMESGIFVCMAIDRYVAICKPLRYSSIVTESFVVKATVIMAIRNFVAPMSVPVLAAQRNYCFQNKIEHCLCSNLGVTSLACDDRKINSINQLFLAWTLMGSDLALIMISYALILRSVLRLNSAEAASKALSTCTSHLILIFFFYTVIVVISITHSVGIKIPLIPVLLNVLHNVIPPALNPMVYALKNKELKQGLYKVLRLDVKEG
Procedure, shortened: as §1

[11] = molecular target: T11, UniProt Q9WU94
T11 sequence (whole entry): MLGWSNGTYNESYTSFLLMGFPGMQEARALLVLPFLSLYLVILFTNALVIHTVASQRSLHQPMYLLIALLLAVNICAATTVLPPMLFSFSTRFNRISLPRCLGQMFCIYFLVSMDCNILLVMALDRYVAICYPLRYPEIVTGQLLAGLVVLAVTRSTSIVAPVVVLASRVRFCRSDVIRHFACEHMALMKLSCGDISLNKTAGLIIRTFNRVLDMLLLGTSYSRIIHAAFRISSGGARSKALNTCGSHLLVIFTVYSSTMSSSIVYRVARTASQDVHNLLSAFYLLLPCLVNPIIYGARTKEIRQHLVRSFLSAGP
Procedure, shortened: as §1

[12] = molecular target: T12, UniProt Q9WVD7
T12 sequence (whole entry): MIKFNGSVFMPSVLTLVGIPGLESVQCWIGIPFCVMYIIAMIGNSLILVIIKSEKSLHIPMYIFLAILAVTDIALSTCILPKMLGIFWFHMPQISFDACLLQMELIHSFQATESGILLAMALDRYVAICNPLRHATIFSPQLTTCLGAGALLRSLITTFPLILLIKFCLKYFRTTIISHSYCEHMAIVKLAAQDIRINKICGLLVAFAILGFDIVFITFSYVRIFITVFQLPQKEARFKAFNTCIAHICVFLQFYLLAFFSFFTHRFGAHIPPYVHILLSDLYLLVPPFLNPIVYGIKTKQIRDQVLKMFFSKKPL
Procedure, shortened: as §1
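Further: active if original authors judged signal statistically different from baseline.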

Row | SMILES | odorant receptor agonist call [1] | odorant receptor agonist call [2] | odorant receptor agonist call [3] | odorant receptor agonist call [4] | odorant receptor agonist call [5] | odorant receptor agonist call [6] | odorant receptor agonist call [7] | odorant receptor agonist call [8] | odorant receptor agonist call [9] | odorant receptor agonist call [10] | odorant receptor agonist call [11] | odorant receptor agonist call [12]
1 | CCc1ncc(C)nc1CC | inactive | inactive | inactive | inactive | inactive | inactive |  |  |  |  |  | 
2 | C1CCOC1 | inactive | inactive | inactive | inactive | inactive | inactive |  |  |  |  |  | 
3 | CCCCCCC(C)O (stereo not drawn) | inactive | inactive | inactive | inactive | inactive | inactive |  |  |  |  |  | 
4 | CC(CC=O)CCCC(C)(C)O (stereo not drawn) | inactive | inactive | inactive | inactive | inactive | inactive |  |  |  |  |  | 
5 | CC(=O)OCCc1ccccc1 | inactive | inactive | inactive | inactive | inactive | inactive |  |  |  |  |  | 
6 | O=C([O-])CCCCCCC(=O)[O-].[H+].[H+] | inactive | inactive | inactive | inactive | inactive | inactive | inactive | inactive | active | inactive | inactive | inactive
7 | C=C(C)C1CCC(C)C(O)C1 (stereo not drawn) | inactive | inactive | inactive | inactive | inactive | inactive |  |  |  |  |  | 
8 | CC(C)CS | inactive | inactive | inactive | inactive | inactive | inactive |  |  |  |  |  | 
9 | C=CC(C)=CCC=C(C)CCC=C(C)C | inactive | inactive | inactive | inactive | inactive | inactive |  |  |  |  |  | 
10 | O=C(O)CCCBr |  |  |  |  |  |  | inactive | inactive | active | inactive | inactive | inactive
11 | OCCCCCCCCCO | inactive | inactive | inactive | inactive | inactive | inactive |  |  |  |  |  | 
12 | C=C(C)C1CC=C(C)CC1 (stereo not drawn) | inactive | inactive | inactive | inactive | inactive | inactive |  |  |  |  |  | 
13 | CCC(C)O (stereo not drawn) | inactive | inactive | inactive | inactive | inactive | inactive |  |  |  |  |  | 
14 | CCCCCCC(C=O)=Cc1ccccc1 | inactive | inactive | inactive | inactive | inactive |  |  |  |  |  |  | 
15 | CC=CC(=O)C1=C(C)CCCC1(C)C | inactive | inactive | inactive | inactive | inactive | inactive |  |  |  |  |  | 
16 | CCCCC=O | inactive | inactive | inactive | inactive | inactive | inactive |  | inactive |  | inactive | inactive | 
17 | O=C([O-])CCCCCCCC(=O)[O-].[H+].[H+] | inactive | inactive | inactive | inactive | inactive | inactive | inactive | inactive | active | inactive | active | inactive
18 | O=C(O)CCCCCBr | inactive | inactive | inactive | active | inactive | inactive | active | inactive | active | inactive | inactive | active
